Measurements as given in ChEMBL document CHEMBL4354843, “Structure-Based Design of a Potent and Selective Covalent Inhibitor for SRC Kinase That Targets a P-Loop Cysteine” (J Med Chem, 2020).
Activity calls are given as the source filed them. The calls are words filed in the database; no cut-off is given here.

Experiments:
[1] = target: Mitogen-activated protein kinase; ERK1/ERK2 (Homo sapiens) (UniProt P27361+P28482); assay: Inhibition of ERK1/2 in human NCI-H1975 cells assessed as blocking of ERK1/2 pulldown at 1 uM in presence of TL13-68 incubated for 2 hrs by Western blot analysis; assay type: cell-based
Outline: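 H1975 or HCC827 cells treated with 1 μM compound or DMSO for 2 h, rinsed twice in cold PBS, and lysed in M-PER with protease/phosphatase inhibitors. Lysate rocked overnight at 4 °C with 1 μM TL13-68, then streptavidin pulldown with five cold washes. Bound kinases detected by Western blot. Two independent experiments.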

[2] = system: Tyrosine-protein kinase ABL1 (Homo sapiens), P00519 [M351T]; assay: Binding affinity to human phosphorylated ABL1 M351T mutant (S229 to K512 residues) expressed in mammalian expression system assessed as residual binding level at 1 uM by Kinomescan method relative to control
Outline: (§1)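 Active-site-directed KinomeScan competition binding panel covering 468 kinases, compound tested at 1 μM. Each readout is the kinase signal remaining with compound, expressed as a percentage of the DMSO control. […]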

[3] = target: Casein kinase I isoform alpha-like (Homo sapiens) (UniProt Q8N752); assay: Binding affinity to wild-type human full length CSNK1A1L (M1 to N337 residues) expressed in bacterial expression system assessed as residual binding level at 1 uM by Kinomescan method relative to control; outline: as §1
[4] = system: Epidermal growth factor receptor (Homo sapiens), P00533 [UNDEFINED MUTATION]; assay: Binding affinity to human partial length EGFR E746-A750del mutant expressed in bacterial expression system assessed as residual binding level at 1 uM by Kinomescan method relative to control
Outline: (§2)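 KinomeScan active site-directed competition binding panel (468 kinases), compound tested at 1 μM. Result expressed as remaining kinase signal versus DMSO control (percent of control).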

[5] = system: Epidermal growth factor receptor (Homo sapiens), P00533 [G719S]; assay: Binding affinity to human partial length EGFR G719S mutant (R669 to V1011 residues) expressed in bacterial expression system assessed as residual binding level at 1 uM by Kinomescan method relative to control; outline: as §2
[6] = target: Mitogen-activated protein kinase 3 (Homo sapiens) (UniProt P27361); assay: Binding affinity to wild-type human full length ERK1 (M1 to P379 residues) expressed in bacterial expression system assessed as residual binding level at 1 uM by Kinomescan method relative to control; outline: as §1
[7] = target: Serine/threonine-protein kinase/endoribonuclease IRE1 (Homo sapiens) (UniProt O75460); assay: Binding affinity to wild-type human partial length ERN1 (S551 to E852 residues) expressed in mammalian expression system assessed as residual binding level at 1 uM by Kinomescan method relative to control
Outline: (§3)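 Active-site-directed competition binding panel of 468 kinases (KinomeScan), compound at 1 μM. The read-out is kinase remaining bound, given as a percentage of the DMSO control. […]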

[8] = target: Fibroblast growth factor receptor 3 (Homo sapiens) (UniProt P22607); assay: Binding affinity to wild-type human partial length FGFR3 (R442 to S771 residues) expressed in bacterial expression system assessed as residual binding level at 1 uM by Kinomescan method relative to control
[9] = target: Vascular endothelial growth factor receptor 3 (Homo sapiens) (UniProt P35916); assay: Binding affinity to wild-type human partial length FLT4 (E821 to E1196 residues) expressed in bacterial expression system assessed as residual binding level at 1 uM by Kinomescan method relative to control
[10] = target: Hormonally up-regulated neu tumor-associated kinase (Homo sapiens) (UniProt P57058); assay: Binding affinity to wild-type human partial length HUNK (A31 to K354 residues) expressed in bacterial expression system assessed as residual binding level at 1 uM by Kinomescan method relative to control
[11] = target: Insulin-like growth factor 1 receptor (Homo sapiens) (UniProt P08069); assay: Binding affinity to wild-type human partial length IGF1R (L972 to D1294 residues) expressed in bacterial expression system assessed as residual binding level at 1 uM by Kinomescan method relative to control
[12] = target: Mitogen-activated protein kinase 8 (Homo sapiens) (UniProt P45983); assay: Binding affinity to wild-type human full length JNK1 (M1 to Q384 residues) expressed in mammalian expression system assessed as residual binding level at 1 uM by Kinomescan method relative to control
Outline: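 KinomeScan, an active site-directed competition binding panel of 468 kinases. The test compound was at 1 μM. The readout is remaining kinase binding as a percentage of the DMSO control. Scores above 35% were treated as weak binding and not listed.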

[13] = system: Mast/stem cell growth factor receptor Kit (Homo sapiens), P10721 [V559D]; assay: Binding affinity to human partial length KIT V559D mutant (Y545 to D952 residues) expressed in bacterial expression system assessed as residual binding level at 1 uM by Kinomescan method relative to control; outline: as §2
[14] = target: Tyrosine-protein kinase Lck (Homo sapiens) (UniProt P06239); assay: Binding affinity to wild-type human partial length LCK (R207 to P509 residues) expressed in bacterial expression system assessed as residual binding level at 1 uM by Kinomescan method relative to control; outline: as §3
[15] = target: MAP kinase-activated protein kinase 5 (Homo sapiens) (UniProt Q8IW41); assay: Binding affinity to wild-type human partial length MAPKAPK5 (M1 to D322 residues) expressed in mammalian expression system assessed as residual binding level at 1 uM by Kinomescan method relative to control
[16] = target: Dual specificity mitogen-activated protein kinase kinase 4 (Homo sapiens) (UniProt P45985); assay: Binding affinity to wild-type human partial length MEK4 (S84 to D399 residues) expressed in mammalian expression system assessed as residual binding level at 1 uM by Kinomescan method relative to control
[17] = target: cAMP-dependent protein kinase catalytic subunit alpha (Homo sapiens) (UniProt P17612); assay: Binding affinity to wild-type human partial length PKAC-alpha (G10 to F351 residues) expressed in bacterial expression system assessed as residual binding level at 1 uM by Kinomescan method relative to control
[18] = target: Serine/threonine-protein kinase Sgk1 (Homo sapiens) (UniProt O00141); assay: Binding affinity to wild-type human partial length SGK (I60 to L431 residues) expressed in mammalian expression system assessed as residual binding level at 1 uM by Kinomescan method relative to control
[19] = target: Serine/threonine-protein kinase TAO1 (Homo sapiens) (UniProt Q7L7X3); assay: Binding affinity to wild-type human partial length TAOK1 (M1 to A320 residues) expressed in mammalian expression system assessed as residual binding level at 1 uM by Kinomescan method relative to control
[20] = target: Phosphatidylinositol 3-kinase catalytic subunit type 3 (Homo sapiens) (UniProt Q8NEB9); assay: Binding affinity to wild-type human partial length VPS34 (S282 to H879 residues) expressed in mammalian expression system assessed as residual binding level at 1 uM by Kinomescan method relative to control
Outline: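 Active site-directed competition binding panel (KinomeScan, 468 kinases). Test compound at 1 μM. Read-out is kinase binding remaining versus DMSO control, expressed as percent of control. Scores above 35% are treated as weak binding.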

Chain of Phosphatidylinositol 3-kinase catalytic subunit type 3 (Homo sapiens) (Q8NEB9 whole entry, the tested form may be a part): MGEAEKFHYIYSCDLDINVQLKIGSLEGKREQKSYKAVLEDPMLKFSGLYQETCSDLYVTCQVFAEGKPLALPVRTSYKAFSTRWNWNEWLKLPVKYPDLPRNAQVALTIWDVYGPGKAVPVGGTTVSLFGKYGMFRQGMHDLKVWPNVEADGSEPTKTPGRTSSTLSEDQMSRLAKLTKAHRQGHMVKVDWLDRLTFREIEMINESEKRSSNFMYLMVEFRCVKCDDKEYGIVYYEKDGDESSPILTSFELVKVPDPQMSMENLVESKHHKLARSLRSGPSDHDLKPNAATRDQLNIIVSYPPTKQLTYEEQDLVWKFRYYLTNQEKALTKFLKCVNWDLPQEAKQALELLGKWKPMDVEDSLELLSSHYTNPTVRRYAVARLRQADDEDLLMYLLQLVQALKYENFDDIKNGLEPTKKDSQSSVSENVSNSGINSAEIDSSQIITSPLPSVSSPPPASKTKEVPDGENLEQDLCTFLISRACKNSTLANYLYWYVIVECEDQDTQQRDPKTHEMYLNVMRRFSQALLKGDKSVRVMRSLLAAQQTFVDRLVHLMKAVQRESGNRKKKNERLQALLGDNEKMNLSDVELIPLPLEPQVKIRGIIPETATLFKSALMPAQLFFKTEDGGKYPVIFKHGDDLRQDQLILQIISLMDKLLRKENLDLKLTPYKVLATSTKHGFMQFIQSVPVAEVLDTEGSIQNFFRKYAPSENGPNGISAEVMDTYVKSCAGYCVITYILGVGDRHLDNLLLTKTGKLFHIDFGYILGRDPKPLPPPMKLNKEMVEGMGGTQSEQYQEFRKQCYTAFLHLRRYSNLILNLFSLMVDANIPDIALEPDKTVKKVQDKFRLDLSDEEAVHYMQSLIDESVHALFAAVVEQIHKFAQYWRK
Chain of Serine/threonine-protein kinase Sgk1 (Homo sapiens) (O00141 whole entry, the tested form may be a part): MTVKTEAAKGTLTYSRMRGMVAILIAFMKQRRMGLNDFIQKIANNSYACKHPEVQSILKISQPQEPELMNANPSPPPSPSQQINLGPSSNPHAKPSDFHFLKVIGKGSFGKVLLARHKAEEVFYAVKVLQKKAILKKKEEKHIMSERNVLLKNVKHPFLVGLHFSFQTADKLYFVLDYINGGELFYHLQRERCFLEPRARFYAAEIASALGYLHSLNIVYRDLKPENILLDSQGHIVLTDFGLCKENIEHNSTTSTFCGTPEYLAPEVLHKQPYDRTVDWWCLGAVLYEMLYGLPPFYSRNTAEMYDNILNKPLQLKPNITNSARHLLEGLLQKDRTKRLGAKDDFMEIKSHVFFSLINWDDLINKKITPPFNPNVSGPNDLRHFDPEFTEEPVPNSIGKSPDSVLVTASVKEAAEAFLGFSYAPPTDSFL
Chain of Hormonally up-regulated neu tumor-associated kinase (Homo sapiens) (P57058 whole entry, the tested form may be a part): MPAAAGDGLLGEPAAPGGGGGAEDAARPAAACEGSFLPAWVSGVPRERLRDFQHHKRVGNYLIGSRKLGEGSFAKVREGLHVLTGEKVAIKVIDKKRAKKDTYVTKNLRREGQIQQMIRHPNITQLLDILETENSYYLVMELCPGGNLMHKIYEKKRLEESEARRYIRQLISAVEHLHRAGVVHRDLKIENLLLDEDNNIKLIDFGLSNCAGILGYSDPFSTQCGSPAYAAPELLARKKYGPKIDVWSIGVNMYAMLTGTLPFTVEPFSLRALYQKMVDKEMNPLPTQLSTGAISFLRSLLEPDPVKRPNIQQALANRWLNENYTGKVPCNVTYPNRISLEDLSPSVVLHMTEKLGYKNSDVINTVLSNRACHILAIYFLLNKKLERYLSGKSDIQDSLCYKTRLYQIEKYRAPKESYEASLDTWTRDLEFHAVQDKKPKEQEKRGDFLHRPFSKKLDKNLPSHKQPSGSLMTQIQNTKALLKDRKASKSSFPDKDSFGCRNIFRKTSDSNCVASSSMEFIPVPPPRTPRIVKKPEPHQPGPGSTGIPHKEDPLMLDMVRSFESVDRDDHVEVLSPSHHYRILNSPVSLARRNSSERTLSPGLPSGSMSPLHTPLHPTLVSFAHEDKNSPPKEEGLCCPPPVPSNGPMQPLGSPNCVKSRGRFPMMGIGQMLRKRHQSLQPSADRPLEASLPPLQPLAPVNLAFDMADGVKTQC
Chain of Insulin-like growth factor 1 receptor (Homo sapiens) (P08069 31-736 limits assumed): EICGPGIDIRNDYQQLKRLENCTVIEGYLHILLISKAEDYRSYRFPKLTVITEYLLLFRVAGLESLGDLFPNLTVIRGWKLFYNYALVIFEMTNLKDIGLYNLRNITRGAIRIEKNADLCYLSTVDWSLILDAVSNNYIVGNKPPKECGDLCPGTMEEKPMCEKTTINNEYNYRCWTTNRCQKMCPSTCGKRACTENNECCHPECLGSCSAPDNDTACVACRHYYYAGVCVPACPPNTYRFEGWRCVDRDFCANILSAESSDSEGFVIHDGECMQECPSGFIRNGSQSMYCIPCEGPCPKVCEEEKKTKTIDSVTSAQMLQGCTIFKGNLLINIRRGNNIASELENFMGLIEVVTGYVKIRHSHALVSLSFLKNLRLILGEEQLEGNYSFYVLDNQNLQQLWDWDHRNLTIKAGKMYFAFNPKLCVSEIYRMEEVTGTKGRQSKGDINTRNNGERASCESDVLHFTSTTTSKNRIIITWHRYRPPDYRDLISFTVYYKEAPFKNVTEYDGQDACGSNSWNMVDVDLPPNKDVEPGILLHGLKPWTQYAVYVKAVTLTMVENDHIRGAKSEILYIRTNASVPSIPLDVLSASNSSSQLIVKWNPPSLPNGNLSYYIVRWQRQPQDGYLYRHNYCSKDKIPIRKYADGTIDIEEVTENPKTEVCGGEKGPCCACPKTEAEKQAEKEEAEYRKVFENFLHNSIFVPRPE
Chain of Insulin-like growth factor 1 receptor (Homo sapiens) (P08069 741-1367 limits assumed): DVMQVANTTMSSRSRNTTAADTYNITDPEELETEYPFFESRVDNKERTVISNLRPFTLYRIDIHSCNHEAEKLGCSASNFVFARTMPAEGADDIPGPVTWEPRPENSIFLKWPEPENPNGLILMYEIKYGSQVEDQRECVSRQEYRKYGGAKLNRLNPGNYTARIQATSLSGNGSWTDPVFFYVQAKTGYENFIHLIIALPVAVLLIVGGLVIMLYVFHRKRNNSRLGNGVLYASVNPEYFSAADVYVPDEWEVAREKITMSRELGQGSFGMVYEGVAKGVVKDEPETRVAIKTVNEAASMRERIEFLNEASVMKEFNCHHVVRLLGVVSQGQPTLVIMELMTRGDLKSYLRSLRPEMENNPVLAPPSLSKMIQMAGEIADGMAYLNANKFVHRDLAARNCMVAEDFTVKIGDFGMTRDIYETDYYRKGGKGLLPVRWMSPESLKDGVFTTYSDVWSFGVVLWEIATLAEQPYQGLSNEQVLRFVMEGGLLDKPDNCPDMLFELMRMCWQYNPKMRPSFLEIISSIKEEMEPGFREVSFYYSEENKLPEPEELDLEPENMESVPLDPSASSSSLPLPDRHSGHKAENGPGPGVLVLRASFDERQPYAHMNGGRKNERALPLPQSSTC
Chain of Casein kinase I isoform alpha-like (Homo sapiens) (Q8N752 whole entry, the tested form may be a part, canonical isoform): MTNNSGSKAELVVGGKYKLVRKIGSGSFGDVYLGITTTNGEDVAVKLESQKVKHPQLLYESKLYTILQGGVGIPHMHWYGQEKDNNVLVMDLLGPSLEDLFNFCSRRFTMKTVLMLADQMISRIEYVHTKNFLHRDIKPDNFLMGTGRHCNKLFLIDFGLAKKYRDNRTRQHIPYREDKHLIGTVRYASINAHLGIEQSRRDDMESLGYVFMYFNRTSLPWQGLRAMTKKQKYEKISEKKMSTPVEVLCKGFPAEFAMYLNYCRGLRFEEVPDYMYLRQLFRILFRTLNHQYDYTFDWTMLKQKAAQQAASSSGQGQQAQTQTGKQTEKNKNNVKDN
Chain of Mitogen-activated protein kinase 8 (Homo sapiens) (P45983 whole entry, the tested form may be a part): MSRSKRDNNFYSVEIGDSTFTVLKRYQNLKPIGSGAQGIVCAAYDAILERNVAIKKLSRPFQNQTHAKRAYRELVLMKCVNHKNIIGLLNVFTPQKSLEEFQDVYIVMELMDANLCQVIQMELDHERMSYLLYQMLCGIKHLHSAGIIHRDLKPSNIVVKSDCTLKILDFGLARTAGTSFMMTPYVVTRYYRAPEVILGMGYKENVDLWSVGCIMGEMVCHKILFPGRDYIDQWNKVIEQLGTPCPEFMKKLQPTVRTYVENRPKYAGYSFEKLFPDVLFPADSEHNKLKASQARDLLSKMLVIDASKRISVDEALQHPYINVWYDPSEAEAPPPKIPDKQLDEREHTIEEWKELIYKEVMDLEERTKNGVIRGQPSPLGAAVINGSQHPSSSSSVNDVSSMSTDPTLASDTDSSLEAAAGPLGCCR
Chain of Mitogen-activated protein kinase; ERK1/ERK2 (Homo sapiens) (P27361 whole entry, looked up): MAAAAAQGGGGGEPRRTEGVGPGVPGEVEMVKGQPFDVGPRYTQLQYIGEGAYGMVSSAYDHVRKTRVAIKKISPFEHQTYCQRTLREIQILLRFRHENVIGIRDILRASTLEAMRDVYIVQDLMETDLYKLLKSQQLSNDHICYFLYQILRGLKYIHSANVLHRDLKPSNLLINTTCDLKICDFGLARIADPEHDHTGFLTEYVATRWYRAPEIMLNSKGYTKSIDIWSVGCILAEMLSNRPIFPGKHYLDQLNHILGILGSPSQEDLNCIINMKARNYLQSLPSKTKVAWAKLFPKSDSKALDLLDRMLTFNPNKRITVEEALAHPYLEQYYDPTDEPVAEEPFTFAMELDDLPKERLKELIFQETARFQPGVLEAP
Chain of Mitogen-activated protein kinase; ERK1/ERK2 (Homo sapiens) (P28482 whole entry, looked up): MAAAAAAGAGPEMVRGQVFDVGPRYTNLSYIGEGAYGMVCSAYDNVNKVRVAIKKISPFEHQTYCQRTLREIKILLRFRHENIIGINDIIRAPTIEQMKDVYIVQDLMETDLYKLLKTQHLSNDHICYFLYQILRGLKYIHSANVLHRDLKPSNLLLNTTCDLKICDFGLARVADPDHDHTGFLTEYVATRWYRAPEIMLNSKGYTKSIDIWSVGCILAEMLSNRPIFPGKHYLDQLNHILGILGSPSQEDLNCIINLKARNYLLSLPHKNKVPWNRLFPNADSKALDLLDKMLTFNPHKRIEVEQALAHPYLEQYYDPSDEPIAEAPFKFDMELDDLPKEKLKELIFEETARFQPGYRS

## C=CC(=O)Nc1ccccc1Nc1nc(Nc2ccc(N3CCN(C)CC3)cc2)ncc1C(=O)Nc1c(C)cccc1Cl
[1]
  inhibition: inactive
[2]
  Activity: 0.8%
[3]
  Activity: 100%
[4]
  Activity: 67%
[5]
  Activity: 95%
[6]
  Activity: 100%
[7]
  Activity: 98%
[8]
  Activity: 100%
[9]
  Activity: 100%
[10]
  Activity: 100%
[11]
  Activity: 100%
[12]
  Activity: 88%
[13]
  Activity: 21%
[14]
  Activity: 0.25%
[15]
  Activity: 100%
[16]
  Activity: 91%
[17]
  Activity: 100%
[18]
  Activity: 95%
[19]
  Activity: 100%
[20]
  Activity: 98%
